Measured values reported in PubChem BioAssay.
The source made the active and inactive calls.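 The calls were made as follows, unless noted: active = viability at or below 30% in both replicate assays; inconclusive = viability at or below 30% in just one of the two assays; inactive = the rest.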

Assays:
[1] = reducers of endogenous Her2 protein level, primary screen, SKBR3 breast tumor cells, AlphaScreen, ATP viability (AID 461;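 active = Her2 level under about 52% in both replicate screens, with viability over 70% of control, limit read from the data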;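 as to Her2 level: lower value means less Her2 protein in the cells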;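 as to viability: percent of carrier control wells set as 100% viability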); conditions: 18-24 h, measured here: SKBR3 viability, ATP luminescence, at 10 µM
[2] = target: Receptor tyrosine-protein kinase erbB-2 (Homo sapiens) (UniProt P04626); test: as above; conditions: 18-24 h, at 10 µM, stronger effect = lower value
Receptor tyrosine-protein kinase erbB-2 (Homo sapiens), sequence (P04626 whole entry, looked up): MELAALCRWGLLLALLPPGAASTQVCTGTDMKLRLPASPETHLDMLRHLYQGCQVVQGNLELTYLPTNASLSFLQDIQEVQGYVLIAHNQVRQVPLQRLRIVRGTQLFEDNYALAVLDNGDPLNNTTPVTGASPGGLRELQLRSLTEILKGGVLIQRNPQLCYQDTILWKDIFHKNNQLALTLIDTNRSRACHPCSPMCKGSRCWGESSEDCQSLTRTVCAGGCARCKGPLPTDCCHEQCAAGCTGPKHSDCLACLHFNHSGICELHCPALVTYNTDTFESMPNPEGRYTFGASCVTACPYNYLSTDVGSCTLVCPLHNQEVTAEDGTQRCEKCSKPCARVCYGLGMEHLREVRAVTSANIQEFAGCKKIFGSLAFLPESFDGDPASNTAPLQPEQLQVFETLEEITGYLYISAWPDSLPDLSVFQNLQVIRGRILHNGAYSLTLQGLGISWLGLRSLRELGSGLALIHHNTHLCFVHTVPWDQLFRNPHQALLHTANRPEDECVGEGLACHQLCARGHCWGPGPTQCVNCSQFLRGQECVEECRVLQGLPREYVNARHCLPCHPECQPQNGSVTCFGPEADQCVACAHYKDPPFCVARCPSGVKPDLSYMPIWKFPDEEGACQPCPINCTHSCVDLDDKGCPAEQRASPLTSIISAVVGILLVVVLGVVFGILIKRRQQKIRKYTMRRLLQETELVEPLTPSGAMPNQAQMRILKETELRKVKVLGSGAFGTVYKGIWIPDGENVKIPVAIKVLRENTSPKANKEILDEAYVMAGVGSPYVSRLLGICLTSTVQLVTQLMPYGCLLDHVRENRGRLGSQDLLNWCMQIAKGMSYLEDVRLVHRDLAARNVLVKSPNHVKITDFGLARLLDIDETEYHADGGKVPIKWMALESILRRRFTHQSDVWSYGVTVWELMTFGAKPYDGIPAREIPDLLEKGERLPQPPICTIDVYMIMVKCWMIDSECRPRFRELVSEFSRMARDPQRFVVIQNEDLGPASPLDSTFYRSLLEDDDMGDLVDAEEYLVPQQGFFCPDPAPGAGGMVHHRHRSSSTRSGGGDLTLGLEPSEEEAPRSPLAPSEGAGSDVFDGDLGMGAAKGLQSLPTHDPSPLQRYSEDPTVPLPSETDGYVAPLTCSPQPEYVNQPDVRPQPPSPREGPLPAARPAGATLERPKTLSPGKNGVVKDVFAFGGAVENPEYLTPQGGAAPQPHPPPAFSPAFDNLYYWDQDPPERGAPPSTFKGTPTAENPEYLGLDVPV

[3] = SK-BR-3 cell growth inhibitors, pilot screen, 24 h, human (AID 572;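 active = viability at or below 10% of carrier control in both of two separate runs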;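 also: compound exposure lasted between 18 and 24 h rather than exactly 24 h; 100% = carrier-treated control wells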); conditions: SK-BR-3 viability, CellTiter-Glo luminescence, at 10 µM, stronger effect = lower value
[4] = HUVEC growth inhibition – cell-based, human, primary screen (AID 575); conditions: HUVEC proliferation, CellTiter-Glo luminescence, 72 h; at 10 µM; stronger effect = lower value;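 also: 100% = median of untreated cell wells with 0.1% DMSO on each plate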
Summary of the method: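 Material: primary human umbilical vein endothelial cells / Schedule: 72 h exposure, 37 °C, 5% CO2, 30 min RT equilibration / Signal: ATP-based CellTiter-Glo luminescent read / Read-out basis: percent of median DMSO-control luminescence / Control set: 32 DMSO-only cell-control wells (high), 32 MePR drug-control wells (low) per plate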

[5] = growth inhibitors of H69AR lung tumor, primary screen, human, duplicate replicates (AID 580;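 active = viability at or under a set limit in both replicates, limit being median viability minus 3 SD, cut at about 48% in these data, passing the limit was not always enough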;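 also: 100% = mean luminescence of untreated wells and 0% = no signal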); conditions: H69AR lung tumor cells viability, ATP luminescence, 72 h; at 10 µM; stronger effect = lower value
[6] = reversal of MRP1-mediated doxorubicin resistance, pilot screen, H69AR cells, doxorubicin co-treatment (AID 601;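 active = viability loss from added drug above about 55%, and viability with drug at most 40%, in both replicates, limit read from the data, passing the limit was not always enough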); conditions: CellTiter-Glo, 72 h, at 10 µM; for differential viability (reversal): stronger effect = higher value
[7] = 384-well plate pilot, post-Golgi transport modulator project, inhibition of yeast transport mutant growth (AID 636; in the data active = inhibition above about 31%); conditions: absorbance 615 nm, about 18 h, stronger effect = higher value
[8] = growth suppression of yeast trafficking mutant, preliminary HTS, modulators of trafficking downstream of Golgi apparatus project, 1536-format plate, OD 615 nm (AID 637; in the data active = inhibition above about 30%); conditions: yeast transport mutant growth, absorbance 615 nm, 18 h; stronger effect = higher value
[9] = H69AR cells + 2 uM doxorubicin, measured here: viability with 2 uM doxorubicin, stronger effect = lower value
[10] = H69AR cells, compound alone cytotoxicity

SMILES	viability [1] [%]	Her2 level [2]	viability [3]	viability [4]	viability [5]	differential viability (reversal) ([6]; H69AR cells + 2 uM doxorubicin)	viability [6, 9] [%]	viability [6, 10] [%]	inhibition [7]	inhibition [8]
CCN(C(=O)COC(=O)c1cc(C)n(-c2ccc(F)cc2)c1C)C1CCS(=O)(=O)C1 (stereo not given)	85.5	93.5% (inactive)	85.5% (inactive)	103% (inactive)	103% (inactive)	-0.795% (inactive)	104	103	-3.47% (inactive)	1.61% (inactive)
Cc1cc(C)n(CC2CC(=O)N(c3ccc(Cl)c(Cl)c3)C2=O)n1 (stereo not given)	112	96.5% (inactive)	112% (inactive)	89.9% (inactive)	104% (inactive)	10.4% (inactive)	93.4	104	-4.79% (inactive)	-9.05% (inactive)
C=CCN(C(=O)CNS(=O)(=O)c1ccccc1)C(C(=O)NCCOC)c1ccncc1 (stereo not given)	100	103% (inactive)	100% (inactive)	97.6% (inactive)	102% (inactive)	5.81% (inactive)	96.3	102	-4.27% (inactive)	-9.84% (inactive)
CCC(Sc1ccc2nnc(-c3ccc(F)cc3)n2n1)C(=O)OC (stereo not given)	110	90% (inactive)	110% (inactive)	86.4% (inactive)	83% (inactive)	45% (inactive)	38	83	-7.7% (inactive)	2.5% (inactive)
Cc1cc(C)c2c(n1)nn1c(N3CCN(c4cccc(Cl)c4)CC3)cc(C)nc21	98.5	83.5% (inactive)	98.5% (inactive)	61.8% (inactive)	23.1% (active)	6.38% (inactive)	16.7	23.1	-5.68% (inactive)	3.65% (inactive)
CC1CCN(S(=O)(=O)c2ccc3[nH]cc(C(=O)NCCN4CCOCC4)c(=O)c3c2)CC1	108	104% (inactive)	108% (inactive)	94% (inactive)	96.4% (inactive)	2.28% (inactive)	94.1	96.4	-6.67% (inactive)	-3.06% (inactive)
Cc1ccc(CCNC(=O)Cn2cccc2)cc1	112	98% (inactive)	112% (inactive)	110% (inactive)	99.5% (inactive)	5.51% (inactive)	94	99.5	-4.73% (inactive)	0.67% (inactive)
CN(c1ccccc1C(N)=O)S(=O)(=O)c1ccccc1	105	86% (inactive)	105% (inactive)	101% (inactive)	92.7% (inactive)	7.05% (inactive)	85.7	92.7	-6.53% (inactive)	-0.48% (inactive)
CN1C(=O)CSc2ccc(NC(=O)N3CCN(c4ccccn4)CC3)cc21	102	88.5% (inactive)	102% (inactive)	58.2% (inactive)	91.3% (inactive)	12.2% (inactive)	79.1	91.3	-0.4% (inactive)	3.61% (inactive)
CCOc1cc(C)c(Cl)cc1S(=O)(=O)N(C)C	106	90.5% (inactive)	106% (inactive)	103% (inactive)	95.4% (inactive)	8.76% (inactive)	86.6	95.4	-3.03% (inactive)	-2.1% (inactive)
CCC(=O)Nc1ccc(F)c(Cl)c1	108	99% (inactive)	108% (inactive)	97.9% (inactive)	94.7% (inactive)	3.67% (inactive)	91.1	94.7	-6.53% (inactive)	3.71% (inactive)
CCn1nccc1C(=O)Nc1cc(Cl)ccc1Cl	102	97.5% (inactive)	102% (inactive)	89.3% (inactive)	112% (inactive)	24.9% (inactive)	86.7	112	-5.66% (inactive)	-2% (inactive)
CCN(CC)S(=O)(=O)c1ccc2oc(SCc3ccc(F)cc3)nc2c1	93.5	82.5% (inactive)	93.5% (inactive)	68.5% (inactive)	80.1% (inactive)	-14.8% (inactive)	95	80.1	0.54% (inactive)	-0.95% (inactive)
OC(CN1CCN(c2ccccn2)CC1)Cn1c2ccccc2c2ccccc21 (stereo not given)	100	114% (inactive)	100% (inactive)	67.2% (inactive)	82.1% (inactive)	-10.4% (inactive)	92.4	82.1	-0.65% (inactive)	6.5% (inactive)
COc1ccc(C(=O)Nc2ccc(C)cn2)c(OC)c1	73.5	77% (inactive)	73.5% (inactive)	102% (inactive)	85.4% (inactive)	11.2% (inactive)	74.2	85.4	-4.19% (inactive)	0.98% (inactive)
Cc1cccc(N=C2NC(=O)CS2)c1C	108	80% (inactive)	108% (inactive)	87.1% (inactive)	91.9% (inactive)	3.6% (inactive)	88.3	91.9	0.4% (inactive)	-0.81% (inactive)
CC(=O)c1cc2c(=O)c3cc(C)ccc3oc2nc1C	102	72.5% (inactive)	102% (inactive)	68.4% (inactive)	72.5% (inactive)	-7.35% (inactive)	79.9	72.5	-2.89% (inactive)	-1.43% (inactive)
CCCNC(=O)c1ccccc1C(=O)NCCC	93.5	88.5% (inactive)	93.5% (inactive)	103% (inactive)	90.5% (inactive)	-4.96% (inactive)	95.5	90.5	4.16% (inactive)	18.9% (inactive)
COc1cc(OC)c(-c2nn3c(C4CCCCC4)nnc3s2)cc1OC	102	116% (inactive)	102% (inactive)	80.8% (inactive)	77.5% (inactive)	-2% (inactive)	79.5	77.5	-0.52% (inactive)	2.3% (inactive)
Cc1occc1C(=O)Nc1ccccc1NC(=O)c1ccoc1C	96.5	101% (inactive)	96.5% (inactive)	90.9% (inactive)	100% (inactive)	8.43% (inactive)	92	100	-4.67% (inactive)	0.48% (inactive)
Cc1nc(N2CCC(C)CC2)c2c(C)c(C(=O)O)sc2n1	100	77% (inactive)	100% (inactive)	74.2% (inactive)	84.9% (inactive)	3.62% (inactive)	81.3	84.9	-4.74% (inactive)	-6.33% (inactive)
Cc1nc2cc(-n3ccc(=O)cc3)ccc2n1-c1ccccc1	102	93% (inactive)	102% (inactive)	79.7% (inactive)	90.5% (inactive)	13.4% (inactive)	77.1	90.5	-2.93% (inactive)	-3.49% (inactive)
COC(=O)Nc1ccccc1C(=O)N1CCCCC1	100	93% (inactive)	100% (inactive)	95.8% (inactive)	99% (inactive)	6.15% (inactive)	92.9	99	-5.33% (inactive)	-0.49% (inactive)
Cc1cc(C(=O)CN2C(=O)c3ccccc3C2=O)c(C)n1Cc1cccs1	122	99% (inactive)	122% (inactive)	111% (inactive)	86.3% (inactive)	3.23% (inactive)	83	86.3	-9.45% (inactive)	0% (inactive)
CCOC(=O)c1c(NC(=O)c2cccs2)sc2c1CCN(C(=O)OCC)C2	174	13% (active)	174% (inactive)	6.86% (active)	23.3% (active)	-2.25% (inactive)	25.5	23.3	0.39% (inactive)	-1.8% (inactive)
CC1(C)CC(=O)C(C=Nc2ccc3c(c2)OCO3)=C(O)C1	114	113% (inactive)	114% (inactive)	79.2% (inactive)	75.5% (inactive)	-27.7% (inactive)	103	75.5	0% (inactive)	-4.33% (inactive)
COc1ccc(Cl)cc1C(=O)n1nc(C)cc1C	104	112% (inactive)	104% (inactive)	93% (inactive)	94.6% (inactive)	1.56% (inactive)	93	94.6	2.43% (inactive)	9.17% (inactive)
COc1cc2c(cc1OC)-c1cc(OCc3cccnc3)nc(=O)n1CC2	92	106% (inactive)	92% (inactive)	99.7% (inactive)	92.9% (inactive)	2.05% (inactive)	90.8	92.9	-3.73% (inactive)	9.19% (inactive)
CN1C(=O)NC(NC(=O)C2CCCCC2)(C(F)(F)F)C1=O (stereo not given)	93	85% (inactive)	93% (inactive)	98.7% (inactive)	106% (inactive)	6.06% (inactive)	99.8	106	-0.92% (inactive)	-0.65% (inactive)
